# FGF22 binding: FGF22 (human) thermal shift binding; Q9HCT0; recombinant FGF22 thermal shift, SYPRO orange fluorescence; percent of sucrose octasulfate shift, DMSO zero; activity (Tm shift, normalised), % at 9.99 µM; actives 1.5% (n = 340,000);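 active = mean Tm shift, scaled 0 neutral to 100 positive control, at about 1.3% or above, every replicate too, limit read from the data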
# Target sequence (Q9HCT0 whole entry, looked up): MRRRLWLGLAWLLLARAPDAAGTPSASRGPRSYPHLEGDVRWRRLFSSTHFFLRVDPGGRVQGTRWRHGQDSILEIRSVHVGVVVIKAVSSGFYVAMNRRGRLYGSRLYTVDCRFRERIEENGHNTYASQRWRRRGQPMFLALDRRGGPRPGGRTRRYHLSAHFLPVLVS
# Ecoli rRNA inh: selective bacterial rRNA inhibition in E. coli | E. coli WT GFP vs humanized-ribosome RFP mutants, fluorescence, 24 h; stronger effect = lower value; DMSO median 0, no signal -100 | GFP signal change (wild-type ribosome), % (concentration not given with the values) | actives 1.6% (n = 350,000);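 active = significant combined selectivity score with lowered wild-type GFP, culture density cut under 30%, mutant RFP and density less affected; inactive = any of these conditions unmet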
# E-selectin induc: induces E-selectin expression in human endothelial cells | P16581 | actives 0.37% (n = 260,000) | HUVEC E-selectin immunofluorescence imaging; normalized: neutral wells 0, TNF-alpha wells 100 | AID 686992 | activation, % at 7.58 µM;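 active = mean E-selectin-positive cell signal at least 10% of the positive control, reached in at least 60% of replicates, without over 20% cell loss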
#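 System: HUVEC / Compound: single concentration / Signal: immunofluorescence imaging / Read-out: percent E-selectin-positive cells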
# SIRT5 block: inhibitors of human sirtuin-5 desuccinylase; actives 1.1% (n = 330,000); Purified SirT5, succinyl-peptide AMC, trypsin-coupled fluorescence; Q9NXA8; inhibition, % at 15 µM; AID 652115; in the data active = inhibition above about 15%
# Target sequence (Q9NXA8 whole entry, looked up): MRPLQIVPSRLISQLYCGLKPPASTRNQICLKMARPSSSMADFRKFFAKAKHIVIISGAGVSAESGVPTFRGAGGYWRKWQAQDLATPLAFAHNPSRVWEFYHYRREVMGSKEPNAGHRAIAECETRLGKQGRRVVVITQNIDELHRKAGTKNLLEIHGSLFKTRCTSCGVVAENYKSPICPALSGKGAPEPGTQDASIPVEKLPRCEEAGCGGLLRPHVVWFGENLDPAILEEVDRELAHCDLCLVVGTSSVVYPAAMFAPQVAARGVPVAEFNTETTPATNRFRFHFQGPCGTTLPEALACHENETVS
# FN deposit inh: fibronectin deposition inhibition | actives 0.086% (n = 350,000) | inhibition, % at 12.6 µM | AH1F fibroblasts, Alexa488-fibronectin deposition fluorescence, overnight;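 active = mean inhibition across replicates of 30% or more, regardless of how many single replicates reach that level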;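 note: positive control wells lacked labelled fibronectin entirely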
#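 Material: AH1F fibroblast monolayer depositing Alexa488-labelled fibronectin into matrix | Input: 10000 AH1F cells/well | Medium: DMEM plus 2% serum, read in PBS | Reagent: Alexa488-fibronectin, 24 nM final in well | Compound dosing: One dose per compound, pinned | Schedule: 1 h adhesion, overnight exposure | Measured by: Fluorescence at 485 nm excitation, 525 nm emission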
# C2C12 statin: protects C2C12 myotubes from simvastatin toxicity. ATP luminescence, 48 h; scaled: DMSO 0, geranylgeraniol control 100. rescue of ATP level, % at 7.49 µM. actives 0.78% (n = 330,000);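 active = mean ATP rescue above about 67%, or every replicate alone reaching that limit, limit read from the data, passing the limit was not always enough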;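 note: myotubes were challenged with 10 µM simvastatin during compound exposure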
# * = called active by the depositor; . = not tested or not shown. In the library only some 4% were active in any assay of this set; here they are far more common.
SMILES,FGF22 binding,Ecoli rRNA inh,E-selectin induc,SIRT5 block,FN deposit inh,C2C12 statin
CN1CCN(S(=O)(=O)c2cccs2)CC1,0.3,16.4,0.1,-5.1,-2.7,.
NC(=NCCc1c[nH]c2ccccc12)NS(=O)(=O)c1ccc2ccccc2c1,.,.,.,.,-1.7,.
O=C([C@@H]1N[C@@H]2c3ccc(-c4ccccc4)c(=O)n3C[C@@H]2[C@H]1CO)N1CCOCC1,0.3,2.9,-0.3,-12.0,.,-1.4
Cc1nc2nc[nH]n2c(=O)c1NS(=O)(=O)c1ccc(F)cc1,0.0,24.1,.,-8.2,-1.8,.
C[C@@H]1CCCCO[C@@H](CN(C)C(=O)C2CCCCC2)[C@@H](C)CN([C@@H](C)CO)C(=O)c2cc(NC(=O)Nc3cccc4ccccc34)ccc2O1,0.1,2.2,-0.1,3.6,.,.
Cc1sc(NC(=O)CSc2n[nH]c(N)n2)c(C#N)c1C,0.3,-8.9,-0.5,15.6*,.,1.1
O=C(O)c1cccc(-n2cccc2/C=C2/NC(=O)N(c3cccc(Cl)c3)C2=O)c1,0.0,-4.6,.,9.2,-5.3,.
C[C@H](CO)N1C[C@H](C)[C@H](CN(C)C(=O)Nc2ccc3c(c2)OCO3)Oc2ccc(NC(=O)CCCCCC(=O)Nc3ccccc3N)cc2CC1=O,0.0,3.7,391.7*,.,.,40.0
COc1ccc(-c2nc3ccccc3nc2-c2ccccc2)cc1OC,0.0,-26.1,-0.1,16.9*,-0.7,-9.5
CCOc1[nH]n(-c2ccccc2)c(=O)c1C=Nc1ccccc1,42.0,7.6,.,1.2,-5.5,3.6
C/C(=N/NC(=O)OC(C)(C)C)c1ccco1,43.6*,12.4,.,-4.5,6.0,.
CCc1nnc(NS(=O)(=O)c2ccc(NC(=O)C(c3ccccc3)c3ccccc3)cc2)s1,1.5*,.,.,0.8,-2.4,.
C[C@@H]1CN([C@@H](C)CO)C(=O)c2cccc(NS(C)(=O)=O)c2O[C@@H]1CN(C)S(C)(=O)=O,-0.1,6.2,0.4,-0.7,.,.
Cc1noc(C)c1S(=O)(=O)Nc1ccc2c(c1)C(=O)N([C@@H](C)CO)C[C@@H](C)[C@@H](CN(C)C)OCCCC[C@H](C)O2,.,0.7,1.3,-0.9,-5.7,.
CCOc1ccccc1N(C(=O)Nc1ccc(Cl)cc1)C1=NCCS1,.,-21.2*,.,-5.2,10.5,0.3
C[C@@H]1CN([C@H](C)CO)C(=O)Cc2cc(NC(=O)CCC(F)(F)F)ccc2O[C@H]1CN(C)Cc1ccc(Oc2ccccc2)cc1,-0.4,-8.1,-1.4,1.8,7.5,102.3*
O=C1CN(C(=O)CSc2nc(-c3ccc(Cl)cc3)cs2)c2ccccc2N1,-0.2,-20.5,.,15.0*,7.9,-6.9
COc1ccc(CNC(=O)CCOc2ccc(C(C)(C)C)cc2)cc1,.,.,.,.,.,104.3*
COc1ccc(NC(=O)Nc2ccc3c(c2)C(=O)N([C@@H](C)CO)C[C@H](C)[C@@H](CN(C)S(=O)(=O)c2ccc(F)cc2)OCCCC[C@@H](C)O3)cc1,-0.5,0.9,.,7.8,-31.5,.
C[C@H]1CCCCO[C@H](CN(C)C(=O)Nc2cccc3ccccc23)[C@@H](C)CN([C@@H](C)CO)C(=O)c2cc(NS(=O)(=O)c3cccs3)ccc2O1,.,-5.1,0.2,-0.8,.,-73.2
Brc1ccc(-n2cnc(-c3ccccc3)c2)cc1,0.0,-14.6*,0.4,-3.7,5.6,-5.0
COc1ccc2c(c1)CC/C(=C/c1cc(OC)c(OC)c(OC)c1)C2=O,0.2,-20.1*,2.7,-8.6,-3.6,2.0
CCCC#Cc1ccc2c(c1)O[C@H](CN(C)C(C)=O)[C@H](C)CN([C@@H](C)CO)S2(=O)=O,-0.9,4.7,123.2*,-0.3,9.8,-7.3
CNC[C@@H]1OCCCC[C@@H](C)Oc2ccc(NS(=O)(=O)c3ccc(OC)cc3)cc2C(=O)N([C@H](C)CO)C[C@H]1C,0.0,9.1,0.4,-4.2,.,-7.7
Cc1nnc(SCC(=O)N2CC(=O)Nc3ccccc32)s1,0.2,8.8,0.6,-3.2,-14.6,.
C=CCn1c(O)c(C2=c3ccccc3=NC2=O)sc1=Nc1ccc(O)cc1,-0.2,-8.0*,1.7,-0.5,-0.1,.
C[C@@H]1CCCCO[C@@H](CN(C)C(=O)Nc2cccc3ccccc23)[C@H](C)CN([C@H](C)CO)C(=O)c2cc(NS(=O)(=O)c3ccccc3)ccc2O1,-0.4,2.8,.,14.0,-4.7,.
CC(C)(C)C(=O)OCc1nc(-c2ccc(Cl)cc2)cs1,0.1,-14.8,.,-1.2,-4.7,8.8
